Assay results as given in article PMC2752828 (Organic & biomolecular chemistry, 2008).

Molecular target: T1, Cdc25B catalytic domain (Homo sapiens, UniProt P30305)
T1 sequence (P30305 374-551 limits assumed): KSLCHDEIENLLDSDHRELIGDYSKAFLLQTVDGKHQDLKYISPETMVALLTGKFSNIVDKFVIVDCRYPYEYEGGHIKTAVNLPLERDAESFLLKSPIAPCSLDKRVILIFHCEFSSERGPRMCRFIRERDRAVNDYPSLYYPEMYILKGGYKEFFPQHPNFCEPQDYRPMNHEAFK
Experiment: OMFP fluorescence phosphatase assay, 10-point curve
Assay type: biochemical
Summary of the method: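 Recombinant human Cdc25B catalytic domain incubated with test compound and O-methylfluorescein phosphate substrate for 60 min; fluorescence change read at 485 nm excitation/525 nm emission. Percent inhibition taken relative to maximum and minimum controls. IC50 fitted to four-parameter logistic model over 10 concentrations, 25 μM to 0.2 μM; two independent experiments in triplicate.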

SMILES	IC50
O=C1C(Cl)=C(NCCN2CCOCC2)C(=O)c2nccnc21 [WDP1263, 6-Chloro-7-(2-morpholin-4-yl-ethylamino)quinoxaline-5,8-dione]	0.5 ± 0.1 µM
O=C1C(Cl)=C(NCCN2CCOCC2)C(=O)c2c(Cl)ccnc21 [WDP1079, 4,7-Dichloro-6-(2-morpholin-4-yl-ethylamino)quinoline-5,8-dione]	1.1 ± 0.1 µM
COc1ccnc2c1C(=O)C(NCCN1CCOCC1)=C(F)C2=O [WDP1149, 7-Fluoro-4-methoxy-6-(2-morpholin-4-yl-ethylamino)quinoline-5,8-dione]	5.3 ± 0.6 µM
